The subject of data set [1] is Human immunodeficiency virus 1. In words: Antiviral activity against wild type HIV1 in presence of 10% FBS. The format is functional, organism-based.
In data set [2] the test system is Human immunodeficiency virus 1. In words: Antiviral activity against HIV1 harboring G140S/Q148H double mutant in presence of 10% FBS. The class given is functional, organism-based. A digest of the protocol:
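HIV-1 carrying G140S/Q148H double-mutant integrase; antiviral EC50 determined with 10% FBS in the medium.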

Data set [3] in a line: Clearance in Beagle dog at 1 mg/kg, iv. The format is ADME, organism-based, Canis lupus familiaris. The note with it: in vivo.
The nature of data set [4]: Volume of distribution at steady state in Sprague-Dawley rat at 1 mg/kg, iv measured up to 4 hrs. The following applies: in vivo, read-out: Vdss. The format is ADME, organism-based. A digest of the protocol: (§1)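 Male Sprague-Dawley rats dosed IV with compound as a PEG-400/ethanol (90:10) solution. Plasma exposure was followed for 4 h, and Cmax, t1/2, clearance and Vss were derived from that profile.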

Data set [5] in a line: AUC in cynomolgus monkey at 5 mg/kg, po. The class given is ADME, organism-based, Macaca fascicularis. The arrangement: dose 5 mg/kg. The following applies: in vivo. A digest of the protocol:
(§2)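 Cynomolgus monkeys dosed IV or PO with compound formulated as a PEG-400/ethanol (90:10) solution. Oral bioavailability was taken from the PO versus IV exposure.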

In data set [6] the test system is Human immunodeficiency virus 1. Nature of the data set: Antiviral activity against HIV1 harboring G140S/Q148H double mutant in presence of HSA. The format is functional, organism-based.
Data set [7] in a line: Half life in cynomolgus monkey at 1 mg/kg, iv. The class given is ADME, organism-based, Macaca fascicularis. The following applies: in vivo. A digest of the protocol:
as §2

The nature of data set [8]: Binding affinity to wild type HIV1 integrase. The arrangement: species or system Human immunodeficiency virus 1.
Data set [9] in a line: Clearance in cynomolgus monkey at 1 mg/kg, iv. The format is ADME, organism-based, Macaca fascicularis. The following applies: in vivo. Summed up:
as §2

A short description of data set [10]: Oral bioavailability in Beagle dog at 5 mg/kg. The format is ADME, organism-based, Canis lupus familiaris. The note with it: in vivo.
The nature of data set [11]: Volume of distribution at steady state in cynomolgus monkey at 1 mg/kg, iv. The note with it: in vivo, read-out: Vdss. The format is ADME, organism-based, Macaca fascicularis. Summed up: as §2
Data set [12] in a line: Volume of distribution at steady state in Beagle dog at 1 mg/kg, iv. The format is ADME, organism-based, Canis lupus familiaris. The note with it: in vivo, read-out: Vdss.
The nature of data set [13]: AUC in Beagle dog at 5 mg/kg, po. The arrangement: dose 5 mg/kg. The following applies: in vivo. The format is ADME, organism-based, Canis lupus familiaris.
The nature of data set [14]: Cmax in Sprague-Dawley rat at 1 mg/kg, iv measured up to 4 hrs. The format is ADME, organism-based. Also noted: route intravenous, dose 1 mg/kg, time <=4. The following applies: in vivo. A digest of the protocol: as §1
Data set [15] can be described thus: Clearance in Sprague-Dawley rat at 1 mg/kg, iv measured up to 4 hrs. The format is ADME, organism-based. The following applies: in vivo. Summed up:
as §1

Data set [16] is described as follows: Half life in Beagle dog at 1 mg/kg, iv. The class given is ADME, organism-based, Canis lupus familiaris. The following applies: in vivo.
Data set [17] in a line: Oral bioavailability in Sprague-Dawley rat at 5 mg/kg. The format is ADME, organism-based. The following applies: in vivo.
Data set [18] is described as follows: Oral bioavailability in cynomolgus monkey at 5 mg/kg. The class given is ADME, organism-based, Macaca fascicularis. The following applies: in vivo. Summed up: as §2
The target in data set [19] is Integrase (Human immunodeficiency virus 1, UniProt T1QYY3, G140S/Q148H). In words: Binding affinity to […] HIV1 integrase G140S/Q148H mutant.
A short description of data set [20]: Half life in Sprague-Dawley rat at 1 mg/kg, iv measured up to 4 hrs. The note with it: in vivo. The format is ADME, organism-based. Summed up:
as §1

Data set [21] in a line: AUC in Sprague-Dawley rat at 5 mg/kg, po. The format is ADME, organism-based. The arrangement: dose 5 mg/kg. The note with it: in vivo.
Data set [22] is described as follows: Ratio of EC50 for Antiviral activity against HIV1 harboring G140S/Q148H double mutant in presence of 10% FBS to EC50 for antiviral activity against HIV1 harboring G140S/Q148H double mutant in presence of HSA. The format is functional, Human immunodeficiency virus 1.
A short description of data set [23]: Clearance in Sprague-Dawley rat at 0.5 mg/kg, iv measured up to 4 hrs. The following applies: in vivo. The format is ADME, organism-based. A digest of the protocol:
as §1

Data set [24] is described as follows: Cmax in Sprague-Dawley rat at 0.5 mg/kg, iv measured up to 4 hrs. The class given is ADME, organism-based. The arrangement: route intravenous, dose 0.5 mg/kg, time <=4. The following applies: in vivo. Summed up:
as §1

A short description of data set [25]: Half life in Sprague-Dawley rat at 0.5 mg/kg, iv measured up to 4 hrs. The note with it: in vivo. The class given is ADME, organism-based. Summed up:
as §1

Data set [26] is described as follows: Volume of distribution at steady state in Sprague-Dawley rat at 0.5 mg/kg, iv measured up to 4 hrs. The following applies: in vivo, read-out: Vdss. The class given is ADME, organism-based. A digest of the protocol:
as §1

In data set [27] the test system is Human immunodeficiency virus 1. In words: Antiviral activity against HIV1 harboring Q148R mutant. The format is functional, organism-based.

Bounds are passed on as bounds.

On to `CN(C)C(=O)C(=O)NC12CCC(CC1)n1c2nc(C(=O)NCc2ccc(F)cc2)c(O)c1=O`, for which the values for the EC50 in data set [1] and in [2] were 8 nM and more than 8000 nM, respectively.
In the same order, the values of `CN(C)C(=O)C(=O)NC12CCC(CC1)Cn1c2nc(C(=O)NCc2ccc(F)cc2C(F)(F)F)c(O)c1=O` are 8 nM and more than 8000 nM.
The corresponding values for `CN(C)C(=O)C(=O)NC12CCC(CC1)Cn1c2nc(C(=O)NCc2ccc(F)c(F)c2)c(O)c1=O` are 0.7 nM and 17 nM.
In the same order, the values of `CC(C)C(=O)C(=O)NC12CCC(CC1)Cn1c2nc(C(=O)NCc2ccc(F)cc2)c(O)c1=O` are 2 nM and 94 nM.
On to `CN(C)C(=O)NC12CCC(CC1)Cn1c2nc(C(=O)NCc2ccc(F)cc2)c(O)c1=O`, for which the figures for the EC50 in [1] and in data set [2] were 14 nM and 361 nM, respectively.
With `CNC(=O)c1cc(F)ccc1CNC(=O)c1nc2n(c(=O)c1O)CC1CCC2(NC(=O)C(=O)N(C)C)CC1`, the figures for the EC50 in data set [1] and in [2] were 60 nM and more than 8000 nM, respectively.
`CN(C)C(=O)C(=O)NC12CCC(CC1)Cn1c2nc(C(=O)NCc2ccc(F)c(Cl)c2)c(O)c1=O`: the EC50 is 0.8 nM in data set [1] and 6 nM in data set [2].
As to `CN(C)C(=O)CNC12CCC(CC1)Cn1c2nc(C(=O)NCc2ccc(F)cc2)c(O)c1=O`, the EC50 was 7 nM in [1] and more than 8000 nM in data set [2].
In the same order, the values of `CN(C)C(=O)C(=O)NC12CCC(CC1)Cn1c2nc(C(=O)NCc2ccc(F)c(C(F)(F)F)c2)c(O)c1=O` are 1.4 nM and 32 nM.
In the same order, the values of `CCOC(=O)C(=O)NC12CCC(CC1)Cn1c2nc(C(=O)NCc2ccc(F)cc2)c(O)c1=O` are 21 nM and more than 8000 nM.
Regarding `CN(C)C(=O)C(=O)NC12CCC(CC1)Cn1c2nc(C(=O)NCc2ccc(F)cc2S(C)(=O)=O)c(O)c1=O`, the results for the EC50 in [1] and in data set [2] were 11 nM and more than 8000 nM, respectively.
In the same order, the values of `CN(C)C(=O)C(=O)NC12CCC(CC1)Cn1c2nc(C(=O)NCc2ccc(F)cc2Cl)c(O)c1=O` are 1.3 nM and 1320 nM.
As for `Cc1cc(F)ccc1CNC(=O)c1nc2n(c(=O)c1O)CC1CCC2(NC(=O)C(=O)N(C)C)CC1`, the EC50 in [1] stood at 1.3 nM; in [2], 558 nM.
Turning to `Cc1cc(CNC(=O)c2nc3n(c(=O)c2O)CC2CCC3(NC(=O)C(=O)N(C)C)CC2)ccc1F`, the clearance was determined as 7 mL/min/kg in data set [3], 13.5 mL/min/kg in data set [9] and 12.6 mL/min/kg in data set [15]. In addition, the Vd is 1.2 L/kg in [4], 0.26 L/kg in data set [11] and 0.3 L/kg in [12]. Moreover, the exposure (AUC) in data set [5] came to 2.89 µM·h; in [13] it was 20.8 µM·h; in data set [21], 14.7 µM·h. The EC50 in data set [6] was found to be 21 nM; in data set [1] it was 0.7 nM; in [2] it was 3 nM. In addition, the half-life in data set [7] was 1.6 h; in [16], 1.6 h; in data set [20], 12.3 h. Further, the inhibition constant (Ki) came to 2 nM in [8] and 8 nM in [19]. Also, the bioavailability in data set [10] was 83%; in [17], 103%; in data set [18], 23%. In [14], this compound returned a Cmax of 5.3 µM. Besides, the “Ratio EC50” value in data set [22] was 7.
Consider `CN(C)CC(=O)NC12CCC(CC1)Cn1c2nc(C(=O)NCc2ccc(F)cc2)c(O)c1=O`, for which the EC50 in data set [1] is 20 nM; in data set [2] it was more than 8000 nM.
In the same order, the values of `CN(C)C(=O)C(=O)NC12CCC(CC1)Cn1c2nc(C(=O)NCc2ccc(F)cc2F)c(O)c1=O` are 0.7 nM and 37 nM.
With `CN(C)C(=O)C(=O)NC12CCC(CC1)Cn1c2nc(C(=O)NCc2ccc(F)cc2)c(O)c1=O`, the Ki in data set [8] is 2 nM; in data set [19], 17 nM. Moreover, in [23], the clearance was found to be 30.5 mL/min/kg. Moreover, the EC50 in [1] came to 1 nM; in data set [2], 10 nM. In data set [24], this compound yielded a Cmax of 1.93 µM. The half-life in data set [25] was 0.45 h. Moreover, in data set [26], the Vd came to 0.63 L/kg.
Regarding `CN(C)C(=O)C(=O)NC12CCC(Cn3c1nc(C(=O)NCc1ccc(F)cc1)c(O)c3=O)C2` (stereo not drawn), the EC50 in data set [1] amounted to 2 nM; in data set [2], 39 nM; in data set [27] it was 26 nM.

The values above are taken from ChEMBL document CHEMBL4725239, “Design, synthesis and SAR study of bridged tricyclic pyrimidinone carboxamides as HIV-1 integrase inhibitors” (Bioorg Med Chem, 2020).
